Measured values collected from several papers.
Each line is one published result; the experiments were not run side by side.
Target: Interleukin-1 receptor-associated kinase 1 (IRAK1, Homo sapiens, UniProt P51617)

| SMILES | assay | setting | endpoint | result |
| --- | --- | --- | --- | --- |
| CNC(=O)c1cc(Oc2ccc(NC(=O)Nc3ccc(Cl)c(C(F)(F)F)c3)cc2)ccn1 | enzyme activity, inhibitor | 0.3 µM | inhibition | -4% |
| COc1cc(Cl)c(C(=O)N[C@@H](CN[C@H]2CC[C@@H](N)CC2)Cc2ccc(C#N)cc2)cc1-c1ccc(CN[C@H](C)c2ccc(C)cc2)o1 | enzyme activity, inhibitor | 1 µM | remaining activity | 97% |
| COc1ccc2c(c1)O[C@H](c1ccc(OC)c(OC)c1)C[C@@H]2NC(=O)C1(c2ccc3c(c2)OC(F)(F)O3)CC1 | cell-free assay, competition with immobilised ligand | 1 µM | remaining binding | 93% |
| COc1cccc2c(NCc3ccccc3)nc(-n3c(N)nc4ccccc43)nc12 | target engagement in cells, inhibitor, chemoproteomics | 20 mM | inhibition | -2.2% |
| Cc1ccc(NC(=O)c2ccc(C)c(C(F)(F)F)c2)cc1C#Cc1nn(C2CCC(O)CC2)c2ncnc(N)c12 (stereo not drawn) | cell-free assay | 10 µM | remaining signal | 30% |
| CN1CC(Oc2cnc(C#N)cc2-c2ccn3nc(NC(=O)C4CC4)cc3c2)C1 | enzyme activity, inhibitor | 1 µM | inhibition | 38% |
| Cc1ccc(Nc2nccc(N(C)c3ccc4c(C)n(C)nc4c3)n2)cc1S(N)(=O)=O | enzyme activity, inhibitor | 0.3 µM | inhibition | -6% |
| CC(=O)N1CCC(c2ccc(C(=O)NC3=NCCN3)cc2C(F)(F)F)CC1 | cell-free assay, competition with immobilised ligand | 1 µM | remaining binding | 78% |
| CN(C)C1CCN(CC#Cc2nn(C3CCCC3)c3nc(NCc4ccccc4)ncc23)C1 (stereo not drawn) | enzyme activity, inhibitor, FRET | 10 µM | inhibition | 37% |
| FC(F)(F)Oc1cccc(-c2cnc3ccc(-c4ccncc4)nn23)c1 | enzyme activity, inhibitor, radiometric | 1 µM | activity vs control | 52% |
| O=C(Nc1cnn(-c2csc(C(=O)NC3COC3)c2)c1)Nc1c(F)cccc1Cl | enzyme activity, inhibitor | 5 µM | remaining activity | 107% |
| Cc1nc(Cc2cccc(C(F)(F)F)c2)sc1-c1ccc(C(N)=O)nc1 | cell-free assay, competition with immobilised ligand | 1 µM | remaining binding | 100% |
| COc1cc(Nc2cnc(C#N)c(O[C@H](C)CN(C)C)n2)ncc1-c1cnn(C)c1 | enzyme activity, inhibitor, radiometric | 10 µM | remaining activity | 9% |
| CCCS(=O)(=O)Nc1ccc(F)c(C(=O)c2c[nH]c3ncc(-c4ccc(Cl)cc4)cc23)c1F | enzyme activity, inhibitor | 1 µM | inhibition | < 10% |
| CNC(=O)Nc1ccc2c(c1)CC[C@@]21OC(=O)N(CC(=O)N(Cc2ccc(F)cc2)[C@@H](C)C(F)(F)F)C1=O | cell-free assay, competition with immobilised ligand | 1 µM | remaining binding | 71% |
| COc1cc2nccc(Oc3ccc(NC(=O)c4c5n(n(-c6ccc(F)cc6)c4=O)CCCC5)cc3)c2cc1OC | enzyme activity, inhibitor | 0.1 µM | inhibition | -7% |
| O=C(NC[C@@H]1[C@H]2CN(C(=O)OCc3cc(C(F)(F)F)cc(C(F)(F)F)c3)C[C@@H]12)c1ccc2[nH]nnc2c1 | cell-free assay, competition with immobilised ligand | 1 µM | remaining binding | 98% |
| O=C1Nc2ccc(Cl)cc2C1=Cc1cc(Cl)c(O)c(Cl)c1 | cell-free assay | 0.5 µM | remaining signal | 95.4% |
| CCCOc1ccc([C@@H]2[C@@H](C(=O)O)[C@H](c3ccc4c(c3)OCO4)CN2CC(=O)Nc2c(CC)cccc2CC)cc1 | cell-free assay, competition with immobilised ligand | 1 µM | remaining binding | 96% |
| C=CC(=O)Nc1cc(Nc2nccc(Nc3cc(Cl)c(F)cc3C(C)(C)O)n2)c(OC)cc1N1CC[C@@H](N(C)C)C1 | enzyme activity, inhibitor | 1 µM | inhibition | 11% |
| CC(C)(C)c1nc2c(s1)c1nc(N)ncc1c1ccc(NS(=O)(=O)c3c(F)cccc3F)c(F)c12 | enzyme activity, inhibitor, radiometric | 1 µM | remaining activity | 90% |
| CNC(=O)Nc1ccc2c(c1)[C@@]1(CC2)OC(=O)N(CC(=O)N(Cc2ccc(F)cc2)[C@@H](C)C(F)(F)F)C1=O | cell-free assay, competition with immobilised ligand | 1 µM | remaining binding | 88% |
| Nc1ncnc2occ(-c3ccc(NC(=O)Nc4cc(C(F)(F)F)ccc4F)cc3)c12 | cell-free assay, inhibitor | 20 µM | remaining signal | 0.85% |
| c1ccc(N2CCN(Cc3nc4ccccc4[nH]3)CC2)nc1 | binding, competition with immobilised ligand | 1 µM | remaining binding | 100% |
| CCN(CC)c1ccc(C2=NNC(=O)CC2C)cc1[N+](=O)[O-] (stereo not drawn) | enzyme activity, inhibitor | 10 µM | remaining activity | 89% |
| COc1ccc(COc2ccc(Cc3cnc(N)nc3N)cc2OC)cc1 | cell-free assay | 0.5 µM | remaining signal | 123% |
| CC(C)(O)[C@H]1CC[C@H](Nc2ccc3ncc(-c4cccc(C(F)(F)F)c4)n3n2)CC1 | enzyme activity, inhibitor | 1 µM | remaining activity | 87.1% |
| COc1cc(-c2cc(-c3ccc(N4CCNCC4)cc3)cnc2C)cc(OC)c1OC | enzyme activity, inhibitor | 1 µM | inhibition | 1% |
| O=C(Nc1cnn(-c2csc(C(=O)NC3COC3)c2)c1)Nc1ccccc1Cl | enzyme activity, inhibitor | 5 µM | remaining activity | 112% |
| CCN(CC)CCNC(=O)c1c(C)[nH]c(/C=C2\C(=O)Nc3ccc(F)cc32)c1C | enzyme activity, inhibitor | 0.3 µM | inhibition | 31% |
